Laboratory results: ChEMBL document CHEMBL3392992, “Synthesis, antiproliferative activity, and in silico insights of new 3-benzoylamino-benzo[b]thiophene derivatives” (Eur J Med Chem, 2015)

Experiments:
[1] = test system: HeLa; experiment: Toxicity against human HeLa cells assessed as effect on cell membrane integrity at 1 to 20 uM after 48 hrs by trypan blue dye exclusion method; assay type: cell-based
[2] = test system: HeLa; experiment: Antiproliferative activity against human HeLa cells assessed as reduction in cell proliferation after 48 hrs by MTT assay; assay type: functional
How it was run: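 HeLa cells grown with FBS, 2 mM L-glutamine, penicillin/streptomycin at 37 °C, 5% CO2, seeded at 1.0 × 10^4 cells/cm2 (approx.). After 24 h, medium switched to 5% FBS medium with compounds diluted from 20 mM DMSO stocks, 50 to 0.05 µM, final DMSO ≤0.25% (vehicle control). Incubated 48 h. MTT 0.5 mg/mL for 4 h at 37 °C, formazan dissolved in DMSO, OD 570 nm. GI50 by linear regression of percent growth vs control. Three experiments, each in quadruplicate.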

[3] = test system: HeLa; experiment: Induction of cell cycle arrest in human HeLa cells assessed as increase in accumulation at subG0/G1 phase after 24 to 48 hrs by propidium iodide staining based flow cytometry; assay type: functional; details: TDE = time-dependent effect

| Compound | GI50 [2] | Activity [1] | Activity [3] |
| --- | --- | --- | --- |
| CCOC(=O)c1sc2ccc(NCc3c[nH]cn3)cc2c1NC(=O)c1ccc(C(F)(F)F)cc1 | 16.8 µM | Non-toxic | – |
| CCOC(=O)c1sc2ccc(N)cc2c1NC(=O)c1ccc(C)cc1 | 24.4 µM | Non-toxic | – |
| CCOC(=O)c1sc2ccc(NCc3c[nH]cn3)cc2c1NC(=O)c1ccc(C)cc1 | 11.7 µM | Non-toxic | – |
| CCOC(=O)c1sc2ccc(NCc3c[nH]cn3)cc2c1NC(=O)c1ccc(OC)cc1 | 12.9 µM | Non-toxic | – |
| CCOC(=O)c1sc2ccc(N)cc2c1NC(=O)c1ccc(F)c(Cl)c1 | 12.3 µM | Non-toxic | – |
| CCOC(=O)c1sc2ccc(NCc3nc[nH]c3C)cc2c1NC(=O)c1ccc(C(F)(F)F)cc1 | 12.8 µM | Non-toxic | – |
| CCOC(=O)c1sc2ccc(N)cc2c1NC(=O)c1ccccc1 | > 50 µM | Non-toxic | – |
| CCOC(=O)c1sc2ccc(NCc3nc[nH]c3C)cc2c1NC(=O)c1ccccc1 | 23.3 µM | Non-toxic | – |
| CCOC(=O)c1sc2ccc(N)cc2c1NC(=O)c1ccc(OC)cc1 | > 50 µM | Non-toxic | – |
| CCOC(=O)c1sc2ccc(NCc3c[nH]cn3)cc2c1NC(=O)c1ccccc1 | 17.9 µM | Non-toxic | – |

More lines, in order of falling GI50 [2], values ahead:

| GI50 [2] | Compound | Activity [1] | Activity [3] |
| --- | --- | --- | --- |
| 11.4 µM | CCOC(=O)c1sc2ccc(NCc3nc[nH]c3C)cc2c1NC(=O)c1ccc(C)cc1 | Non-toxic | – |
| 10.7 µM | CCOC(=O)c1sc2ccc(NCc3c[nH]cn3)cc2c1NC(=O)c1ccc(F)c(Cl)c1 | Non-toxic | – |
| 8.22 µM | CCOC(=O)c1sc2ccc(NCc3nc[nH]c3C)cc2c1NC(=O)c1ccc(OC)cc1 | Non-toxic | – |
| 6.79 µM | CCOC(=O)c1sc2ccc(NCc3c[nH]cn3)cc2c1NC(=O)c1cc(OC)c(OC)c(OC)c1 | Non-toxic | – |
| 6.68 µM | CCOC(=O)c1sc2ccc(N)cc2c1NC(=O)c1ccc(C(F)(F)F)cc1 | Non-toxic | – |
| 4.66 µM | CCOC(=O)c1sc2ccc(N)cc2c1NC(=O)c1cc(OC)c(OC)c(OC)c1 | Non-toxic | tde |
| 2.91 µM | CCOC(=O)c1sc2ccc(NCc3nc[nH]c3C)cc2c1NC(=O)c1ccc(F)c(Cl)c1 | Non-toxic | tde |
| 2.23 µM | CCOC(=O)c1sc2ccc(NCc3nc[nH]c3C)cc2c1NC(=O)c1cc(OC)c(OC)c(OC)c1 | Non-toxic | tde |
